Measured values taken from ChEMBL document CHEMBL1121570, “3-(4-Piperidinylalkyl)indoles, selective inhibitors of neuronal 5-hydroxytryptamine uptake” (J Med Chem, 1980).
Active and inactive are the calls of the source. No cut-off for these calls is given here.

Columns and labels:
[1] = biological target: Norepinephrine transporter (Rattus norvegicus, UniProt Q9WTR4); assay: Inhibition of uptake of noradrenaline in rat brain hypothalamus; assay type: functional, tissue-based
Outline: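 Brain synaptosomes from immature female rats (19-21 days) were incubated 5 min at 37 °C with labelled amine at 10⁻⁷ M. Four to six drug concentrations were run in duplicate.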

Rattus norvegicus [2] = assay: Antagonism of tetrabenazine ptosis in rat after oral administration; assay type: functional
Outline: (§1)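 Rats dosed orally 0.5 h before tetrabenazine (10 mg/kg, sc). Ptosis scored present or absent 1 h later. ED50 taken as the dose preventing ptosis in 50% of animals.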

[3] = biological target: Sodium-dependent dopamine transporter (Rattus norvegicus, UniProt P23977); assay: Inhibition of uptake of dopamine (DA) rat brain striatum; assay type: functional, tissue-based
Sodium-dependent dopamine transporter, sequence (P23977 whole entry): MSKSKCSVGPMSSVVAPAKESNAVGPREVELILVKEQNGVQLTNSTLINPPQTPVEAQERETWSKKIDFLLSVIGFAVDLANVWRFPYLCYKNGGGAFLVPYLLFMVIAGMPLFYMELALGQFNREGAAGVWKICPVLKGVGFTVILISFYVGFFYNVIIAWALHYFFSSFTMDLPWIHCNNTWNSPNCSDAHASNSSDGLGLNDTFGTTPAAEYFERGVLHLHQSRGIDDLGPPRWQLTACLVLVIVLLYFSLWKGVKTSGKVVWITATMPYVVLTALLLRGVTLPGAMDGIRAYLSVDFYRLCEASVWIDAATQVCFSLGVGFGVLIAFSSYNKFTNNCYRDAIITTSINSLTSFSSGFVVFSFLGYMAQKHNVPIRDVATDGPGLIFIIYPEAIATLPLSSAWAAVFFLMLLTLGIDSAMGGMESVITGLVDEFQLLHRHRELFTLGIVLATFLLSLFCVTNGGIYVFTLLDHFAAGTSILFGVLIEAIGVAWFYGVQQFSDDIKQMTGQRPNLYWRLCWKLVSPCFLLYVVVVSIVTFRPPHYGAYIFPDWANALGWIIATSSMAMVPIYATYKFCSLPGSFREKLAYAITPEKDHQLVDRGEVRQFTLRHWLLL
Outline: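 Brain synaptosomes from immature female rats (19-21 days) were incubated 5 min at 37 °C with labelled amine at 10⁻⁷ M. Four to six drug concentrations were run in duplicate. IC50 is the concentration inhibiting uptake by 50%.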

[4] = biological target: Sodium-dependent serotonin transporter (Homo sapiens, UniProt P31645); assay type: functional, organism-based
Sodium-dependent serotonin transporter (Homo sapiens, UniProt P31645), sequence (P31645 whole entry): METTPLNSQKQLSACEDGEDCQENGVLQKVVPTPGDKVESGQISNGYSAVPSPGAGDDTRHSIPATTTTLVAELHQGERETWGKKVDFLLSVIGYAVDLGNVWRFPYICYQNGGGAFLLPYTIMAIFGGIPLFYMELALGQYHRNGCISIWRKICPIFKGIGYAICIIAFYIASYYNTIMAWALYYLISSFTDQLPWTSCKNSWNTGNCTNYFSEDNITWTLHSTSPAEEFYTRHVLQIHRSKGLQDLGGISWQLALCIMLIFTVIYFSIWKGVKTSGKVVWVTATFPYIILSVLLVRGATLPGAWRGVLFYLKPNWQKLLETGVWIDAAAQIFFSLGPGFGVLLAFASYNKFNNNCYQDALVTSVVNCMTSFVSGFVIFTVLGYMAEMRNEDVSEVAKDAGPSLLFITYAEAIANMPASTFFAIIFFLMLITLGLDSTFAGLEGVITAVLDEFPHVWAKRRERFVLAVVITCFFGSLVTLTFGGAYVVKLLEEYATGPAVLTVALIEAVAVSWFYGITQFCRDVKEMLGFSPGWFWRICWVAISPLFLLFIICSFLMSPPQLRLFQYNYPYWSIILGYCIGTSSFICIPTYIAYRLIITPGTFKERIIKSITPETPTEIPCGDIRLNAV

Mus musculus [5] = assay: Compound was tested for potentiation of 5-HTP in mouse after subcutaneous administration; assay type: functional; conditions: sc
Outline: (§2)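 Mice in groups of eight received L-5-HTP 100 mg/kg ip in 0.9% NaCl. Drug was given sc 30 min after 5-HTP. Tremor was rated at 75 min (0 none, 1 moderate, 2 severe). ED50 is the dose giving a mean score of 1, derived from the group global scores.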

Rattus norvegicus [6] = assay: Antagonism of tetrabenazine ptosis in rat after oral administration.; assay type: functional, organism-based; outline: as §1
[7] = biological target: Sodium-dependent serotonin transporter (Rattus norvegicus, UniProt P31652); assay: Inhibition of uptake of 5-HT in rat brain cortex; assay type: functional, tissue-based
Sodium-dependent serotonin transporter (Rattus norvegicus, UniProt P31652), sequence (P31652 whole entry): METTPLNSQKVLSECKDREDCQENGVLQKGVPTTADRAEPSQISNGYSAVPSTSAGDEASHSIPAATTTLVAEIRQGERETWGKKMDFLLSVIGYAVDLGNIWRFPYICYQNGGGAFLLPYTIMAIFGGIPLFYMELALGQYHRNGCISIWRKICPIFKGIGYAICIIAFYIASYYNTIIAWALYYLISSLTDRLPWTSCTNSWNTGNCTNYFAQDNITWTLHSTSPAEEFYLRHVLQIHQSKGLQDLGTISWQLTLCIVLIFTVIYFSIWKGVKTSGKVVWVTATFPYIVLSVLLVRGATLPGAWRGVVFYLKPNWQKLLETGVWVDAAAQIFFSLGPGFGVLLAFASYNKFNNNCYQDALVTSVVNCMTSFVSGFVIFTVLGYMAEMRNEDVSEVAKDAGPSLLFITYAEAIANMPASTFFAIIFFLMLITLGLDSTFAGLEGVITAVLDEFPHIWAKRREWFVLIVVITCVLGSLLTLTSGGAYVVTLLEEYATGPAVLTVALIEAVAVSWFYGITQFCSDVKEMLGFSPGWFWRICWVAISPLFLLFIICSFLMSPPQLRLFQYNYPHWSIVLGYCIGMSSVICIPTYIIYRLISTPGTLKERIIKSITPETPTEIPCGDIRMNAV

Mus musculus [8] = assay: Potentiation of 5-HTP in mouse after subcutaneous administration.; assay type: functional, organism-based; outline: as §2
Mus musculus [9] = assay: Compound was tested for potentiation of 5-HTP in mouse after subcutaneous administration; Inactive at the dose 3 mg/kg; assay type: functional, organism-based; set-up: dose 3 mg/kg; outline: as §2
Mus musculus [10] = assay: Compound was tested for potentiation of 5-HTP in mouse after subcutaneous administration; Inactive at 25 mg/kg; assay type: functional, organism-based; set-up: dose 25 mg/kg; outline: as §2
Rattus norvegicus [11] = assay: Antagonism of tetrabenazine ptosis in rat after oral administration; Inactive at the dose 10 mg/kg; assay type: functional, organism-based; set-up: dose 10 mg/kg; outline: as §1

Norepinephrine transporter, sequence (Q9WTR4 whole entry): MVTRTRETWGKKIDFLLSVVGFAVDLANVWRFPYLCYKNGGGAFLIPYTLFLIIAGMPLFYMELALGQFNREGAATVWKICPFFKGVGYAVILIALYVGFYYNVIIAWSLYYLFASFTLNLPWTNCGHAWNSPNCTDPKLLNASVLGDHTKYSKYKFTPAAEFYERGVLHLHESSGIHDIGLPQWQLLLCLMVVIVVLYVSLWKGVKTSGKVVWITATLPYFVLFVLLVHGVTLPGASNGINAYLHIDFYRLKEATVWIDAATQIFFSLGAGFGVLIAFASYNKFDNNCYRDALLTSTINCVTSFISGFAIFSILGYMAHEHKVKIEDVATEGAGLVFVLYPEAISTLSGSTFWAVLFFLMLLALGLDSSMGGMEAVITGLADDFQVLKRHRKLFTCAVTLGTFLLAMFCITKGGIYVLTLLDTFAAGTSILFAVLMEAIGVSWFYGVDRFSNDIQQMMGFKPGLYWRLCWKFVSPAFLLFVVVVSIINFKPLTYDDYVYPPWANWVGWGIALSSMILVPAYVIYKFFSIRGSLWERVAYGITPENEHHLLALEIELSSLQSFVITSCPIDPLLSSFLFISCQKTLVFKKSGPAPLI

SMILES	IC50 [1]	AD50 (Rattus norvegicus [2])	IC50 [3]	IC50 [4]	ED50 (Mus musculus [5])	AD50 (Rattus norvegicus [6])	IC50 [7]	ED50 (Mus musculus [8])	ED50 (Mus musculus [9])	ED50 (Mus musculus [10])	AD50 (Rattus norvegicus [11])
Fc1ccc2[nH]cc(CC3CCNCC3)c2c1	1000 nM	100 mg/kg	7000 nM	170 nM	32 mg/kg						
Clc1ccc2[nH]cc(CCC3CCNCC3)c2c1	650 nM		1500 nM	220 nM		inactive	130 nM	inactive			
CN(C)CCCN1c2ccccc2CCc2ccc(Cl)cc21 [CLOMIPRAMINE]		45 mg/kg	1000 nM		6.5 mg/kg						
O=C(O)/C=C/C(=O)O.c1ccc(-n2cc(CCC3CCNCC3)c3ccccc32)cc1	400 nM	> 100 mg/kg	20000 nM	> 1000 nM			1000 nM	inactive			
c1ccc(Cn2cc(CCC3CCNCC3)c3ccccc32)cc1	5000 nM		300 nM	> 1000 nM		inactive	1900 nM	inactive			
CN1CCC(CCc2c[nH]c3ccccc23)CC1	40000 nM		6500 nM	> 1000 nM		inactive	450 nM	inactive			
Brc1ccc2[nH]cc(CC3CCNCC3)c2c1	600 nM	10 mg/kg	8000 nM	1000 nM			700 nM		inactive		
c1ccc2c(CCCC3CCNCC3)c[nH]c2c1	500 nM	56 mg/kg	3000 nM	60 nM	8 mg/kg		40 nM				
c1ccc(-c2[nH]c3ccccc3c2CCC2CCNCC2)cc1	1500 nM		3500 nM	> 1000 nM		inactive	2200 nM	inactive			
Oc1ccc2[nH]cc(CCC3CCNCC3)c2c1	1000 nM		2700 nM	20 nM		inactive	600 nM	inactive			
COc1ccc2[nH]cc(CCC3CCNCC3)c2c1	3000 nM		20000 nM	> 1000 nM		inactive	140 nM	inactive			
CN1CCC(CCc2cn(C)c3ccccc23)CC1	> 10000 nM		> 100000 nM	> 1000 nM		inactive	1700 nM	inactive			
COc1ccc2[nH]cc(CC3CCNCC3)c2c1	9000 nM		> 100000 nM	> 1000 nM		inactive	1000 nM	inactive			
Cn1cc(CCC2CCNCC2)c2ccccc21	1300 nM		30000 nM	400 nM		inactive	400 nM			inactive	
c1ccc2c(CC3CCNCC3)c[nH]c2c1	1500 nM		20000 nM	550 nM	10 mg/kg	inactive	50 nM				
Oc1ccc2c(CCC3CCNCC3)c[nH]c2c1	600 nM		150 nM	> 1000 nM		inactive	1500 nM	inactive			
Clc1ccc2[nH]cc(CC3CCNCC3)c2c1	1800 nM		12000 nM	> 1000 nM			700 nM		inactive		inactive
c1ccc2c(CCC3CCNCC3)c[nH]c2c1 [INDALPINE]	1600 nM		18000 nM	30 nM	4 mg/kg		10 nM				
Cc1[nH]c2ccccc2c1CCC1CCNCC1	6500 nM	>100 mg/kg	23000 nM	> 1000 nM			2500 nM	inactive			
